An excerpt weighted towards active compounds, which were near 2.4% of everything screened.
A3G deaminase = blocks human APOBEC3G single-stranded DNA deamination | AID 493012 | hit rate 0.28% among 330,000 | recombinant A3G, ssDNA deamination FAM/TAMRA fluorescence | inhibition, % at 20 µM;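 active = inhibition of at least 40% at 20 µM, with no more than 30% in the related APOBEC3A deaminase screen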;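 also: plate controls were DMSO wells with A3G for no effect and wells lacking A3G enzyme for full effect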
M18AAP inhibitor = blocks P. falciparum M18 aspartyl aminopeptidase. recombinant PfM18AAP, H-Glu-NHMec fluorogenic cleavage. inhibition, % at 7.35 µM. hit rate 1.2% among 290,000;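 active = inhibition above the campaign mean inhibition over all tested compounds plus 3 SD, cut at about 28% in these data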;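 also: 0% = plate median of test compound wells and 100% = 2 mM ZnCl2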
PfGluPho inh = PfG6PD (Plasmodium falciparum) enzyme inhibition | hit rate 0.78% among 350,000 | PfGluPho enzyme, NADPH resazurin-diaphorase fluorescence | inhibition, % at 20 µM;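 active = inhibition reaching at least a set limit at 20 µM in the primary screen, cut at about 59% in these data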;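 also: 0% = DMSO wells with substrate and 100% = DMSO wells lacking glucose-6-phosphate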
HKDC1 inhibitor = blocks human hexokinase HKDC1 activity; recombinant HKDC1, G6PDH/diaphorase resazurin coupled fluorescence; AID 493160; hit rate 0.16% among 340,000; inhibition, % at 20 µM; Q2TB90;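 active = inhibition above about 35% when tested at 20 µM, limit read from the data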;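 also: plate controls were DMSO wells with enzyme for no effect and DMSO wells lacking enzyme for full effect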
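System: Recombinant HKDC1 hexokinase | Amount: HKDC1 at 5 µg/mL | Reagent: Glucose with 1 mM ATP | Doses: Single 20 µM dose | Incubation: Reaction time 90 min, room temperature, protected from light | Signal: Coupled resazurin fluorescence, excitation 525 nm, emission 613 nm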
SUMO HTRF inh = SUMOylation inhibition. P63279. HTRF SUMOylation assay, SAE1/SAE2 + UBC9, in vitro. inhibition, % at 35 µM. hit rate 0.36% among 290,000; in the data active = inhibition above about 50%, passing the limit was not always enough
Target sequence (P63279 whole entry, looked up): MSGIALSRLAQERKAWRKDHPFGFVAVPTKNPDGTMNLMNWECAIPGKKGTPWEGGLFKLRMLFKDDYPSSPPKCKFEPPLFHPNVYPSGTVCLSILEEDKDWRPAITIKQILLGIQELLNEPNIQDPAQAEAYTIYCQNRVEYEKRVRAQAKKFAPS
A3A deaminase = human APOBEC3A DNA deaminase inhibition; P31941; recombinant A3A, FAM/TAMRA ssDNA deamination fluorescence; inhibition, % at 20 µM; hit rate 0.41% among 330,000;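 active = at least 40% inhibition at 20 µM here, with at most 30% in a related deaminase screen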;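 also: plate controls were A3A with DMSO for no effect and wells lacking A3A enzyme for full effect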
Target sequence (P31941 whole entry, looked up): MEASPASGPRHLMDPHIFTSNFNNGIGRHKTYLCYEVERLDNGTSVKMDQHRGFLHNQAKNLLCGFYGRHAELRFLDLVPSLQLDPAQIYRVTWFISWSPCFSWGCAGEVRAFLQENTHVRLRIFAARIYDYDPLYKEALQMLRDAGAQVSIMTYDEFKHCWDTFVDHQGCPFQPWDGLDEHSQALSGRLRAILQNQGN
* marks the source's active call; other numbers are inactive results; . = no result shown.

SMILES	A3G deaminase	M18AAP inhibitor	PfGluPho inh	HKDC1 inhibitor	SUMO HTRF inh	A3A deaminase
COc1cccc2cc(C(=O)NC3CC(C)(C)NC(C)(C)C3)c(=O)oc12	-1.9	-1.3	13.7	-2.2	.	1.5
CN(C)c1ccc(N=Cc2ccco2)cc1	-3.0	14.2	60.1*	3.3	-41.8	-3.7
CCOC(=O)c1c(/N=C/c2cc(OC)cc([N+](=O)[O-])c2O)sc(C)c1C	-3.4	28.1*	7.5	1.9	-8.7	0.7
O=[N+]([O-])c1cccc(-c2n[nH]c(=S)n2Cc2ccccc2)c1	29.2	28.7*	19.6	13.4	13.1	-7.1
Cc1cccc(OCC(=O)NC(=S)NNC(=O)c2ccncc2)c1	39.6	45.2*	77.0*	-5.9	11.3	-8.8
Cc1ccc(NC(=O)CN(C)C(=O)c2ccc3[nH]c4c(c3c2)CC(C)CC4)cc1 (stereo not given)	-6.3	.	17.5	-1.4	.	-4.2
Cn1c(SCC(=O)N/N=C/C=C\c2ccco2)nc2ccccc21	-4.2	9.5	61.7*	9.2	41.6	3.9
CCn1c(=O)c(-c2cc(=O)[nH][nH]2)c(O)c2ccccc21	1.1	30.5*	-0.6	-13.8	-2.9	1.2
CN1CCN(C(=O)c2cc3c(=O)n4ccccc4nc3s2)CC1	0.1	28.8*	4.1	2.8	19.3	5.7
CC(C)c1ccc(O)c(NC(=O)c2cncc(Br)c2)c1	-6.5	1.6	8.9	-0.8	-16.0	-1.1
CCn1c(-c2cccnc2)n[nH]c1=S	-13.4	7.8	27.1	-9.1	5.2	-7.2
O=C(NCC1CCCO1)c1ccccc1 (stereo not given)	-5.7	-8.7	-7.8	-5.0	-0.3	-4.4
Nc1cc2nn(-c3ccccc3)nc2cc1Cl	.	4.8	4.6	21.6	78.0*	.
Cn1c(=O)c(NCCO)c2c3c(cccc31)C(=O)c1ccccc1-2	-323.0	-0.5	-14.7	2.3	55.3*	-181.3
COc1ccccc1CNC(=O)COC(=O)COc1ccccc1F	-2.3	.	-0.1	-5.0	.	-1.8
CS(=O)(=O)Nc1ccc(-c2n[nH]c(=S)n2-c2ccccc2)cc1	25.1	30.9*	43.2	5.6	20.0	-4.5
COc1ccc2c(c1)C(=O)Cc1ccccc1O2	-4.8	.	-11.1	2.1	.	-5.6
CCCCn1c(-c2cccnc2)n[nH]c1=S	5.1	30.5*	18.2	-3.6	-1.1	-6.0
O=C(NCC1CCCCN1)c1cc(OCC(F)(F)F)ccc1OCC(F)(F)F (stereo not given)	2.1	-0.7	-7.2	-5.1	-3.3	3.3
CCCCN1C(=O)C(NC(C)=O)c2cc(Br)ccc21 (stereo not given)	-0.2	14.6	0.4	-3.1	3.0	-0.7
CCOC(=O)N1CCN(C(=O)C2CCN(C(=O)c3ccccc3C)CC2)CC1	.	.	117.3*	-0.4	.	.
CC(C)c1ccccc1-n1cc[nH]c1=S	3.4	9.6	43.4	-6.3	7.8	-3.6
COc1ccc(CCN2CC(C(=O)NCCN3CCCC3=O)CCC2=O)cc1 (stereo not given)	16.7	-1.1	1.3	2.4	-10.3	3.3
Nc1ncc(N=Nc2cc(C(=O)O)ccc2Cl)s1	5.1	28.8*	-5.0	-7.0	32.0	21.2
O=[N+]([O-])c1ccc(Sc2cccc[n+]2[O-])c2nonc12	.	12.7	115.0*	15.0	66.5*	.
SMILES	A3G deaminase	M18AAP inhibitor	PfGluPho inh	HKDC1 inhibitor	SUMO HTRF inh	A3A deaminase
CC(C)Cc1nnc(NC(=O)CCC(=O)NC2CCCC2)s1	-0.5	0.2	-1.7	-3.4	16.2	0.9
O=[N+]([O-])c1c(NCCCO)cc(SCc2ccco2)c2nonc12	19.1	3.4	28.4	2.3	89.6*	24.9
Oc1ccc(CCc2n[nH]c(=S)n2-c2ccc(F)cc2)cc1	29.7	28.5*	40.8	-1.2	0.9	1.6
CC1=CC(C2CC(=O)N(c3ccccc3C)C2=O)CC2C(=O)N(c3ccccc3C)C(=O)C12 (stereo not given)	-7.5	-0.7	-8.7	-2.6	-5.6	0.6
COc1ccc(/C=N/NC(=O)c2cccc(NC(=O)c3ccccc3Cl)c2)c(OC)c1	-0.5	3.0	-14.8	-3.3	-0.1	5.1
Cn1c(CC2C(=O)Nc3ccc(Br)cc32)nc2ccccc2c1=O (stereo not given)	-6.9	-4.0	8.9	8.5	-6.2	-4.4
Cc1cccc(OCC(=O)N/N=C/C=C/c2ccco2)c1	9.7	7.0	14.5	15.7	26.4	14.9

Bioassay records as filed in PubChem.
